We go through two substances from publication PMC3188443 (Biochemical pharmacology, 2010).

Ends that are not written are not given here.

In assay [1] the target is His-tagged murine Stat3 protein (murine) (UniProt P42227). In words: SPR. For orientation: SPR reads the build-up and loss of mass on a sensor chip optically.
The target is the same in assay [2]. In words: fluorescence polarisation. Background: In fluorescence polarisation assays a small probe gives low polarisation when free and higher when bound to something large.
Assay [3] deals with T1, Stat3 (Mus musculus, UniProt P42227). In words: Surface Plasmon Resonance analysis of binding to immobilized His-tagged Stat3. More on the design: species or system murine. As to conditions: 0-5 μM peptide as analyte. An outline of the steps: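 His-tagged Stat3 expressed in E. coli BL21(DE3), purified on a Ni-ion Sepharose column, and captured on a HisCap sensor chip by injecting 50 μg/ml protein. Analytes were unphosphorylated or phosphotyrosine gp-130 heptapeptides at 0-5 μM, passed over the chip. Running buffer was 1X PBS, 0.5% DMSO. Association and dissociation rate constants were fitted, and KD was taken as their ratio.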

Assay [4] addresses T1, Stat3. The format is binding, murine. As to conditions: 150 nM His-Stat3, unlabeled peptide.

Chain of His-tagged murine Stat3 protein (murine) (P42227 whole entry): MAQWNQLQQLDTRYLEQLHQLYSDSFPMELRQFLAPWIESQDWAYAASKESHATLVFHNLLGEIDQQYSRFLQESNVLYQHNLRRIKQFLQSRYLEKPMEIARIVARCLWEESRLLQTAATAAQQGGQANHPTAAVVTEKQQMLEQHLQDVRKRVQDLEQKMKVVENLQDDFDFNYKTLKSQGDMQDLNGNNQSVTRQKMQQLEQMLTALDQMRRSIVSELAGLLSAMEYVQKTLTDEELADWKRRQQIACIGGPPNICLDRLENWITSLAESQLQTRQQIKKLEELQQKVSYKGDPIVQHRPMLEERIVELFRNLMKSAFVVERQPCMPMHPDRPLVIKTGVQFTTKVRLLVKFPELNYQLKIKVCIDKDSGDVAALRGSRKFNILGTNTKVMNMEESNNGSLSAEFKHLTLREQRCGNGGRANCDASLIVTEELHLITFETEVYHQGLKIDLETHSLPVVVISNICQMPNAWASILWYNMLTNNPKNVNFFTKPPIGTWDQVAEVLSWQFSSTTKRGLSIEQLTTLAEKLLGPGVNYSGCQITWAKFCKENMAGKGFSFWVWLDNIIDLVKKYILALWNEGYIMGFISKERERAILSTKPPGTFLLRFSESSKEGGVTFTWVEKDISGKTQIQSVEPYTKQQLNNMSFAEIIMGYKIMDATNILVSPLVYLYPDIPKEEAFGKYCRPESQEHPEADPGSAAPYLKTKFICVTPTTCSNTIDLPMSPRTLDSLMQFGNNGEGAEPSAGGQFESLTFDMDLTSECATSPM
T1 sequence (P42227 whole entry): as above

For orientation: Kd means the constant that tells how readily two partners part at equilibrium. Read a high Kd as lower affinity. Usually IC50 stands for the concentration needed to halve the response being measured. High values mean weaker potency in that assay, low ones greater potency in that assay. “GpYLPQTV-NH2, high affinity Stat3-binding phosphoTyr peptide derived from the IL-6R subunit gp-130”: the Kd in assay [1] is 24 nM. Further, the IC50 in assay [2] worked out at 300 nM.
With GYLPQTV-NH2, in assay [3], the “binding to Stat3 (SPR)” value is “no significant binding”. Besides, in assay [4], the “inhibition in the FP assay, in words” value was “no evidence of inhibition”.
